Hits are enriched below; roughly 4.9% of the tested compounds scored in any of these assays.
PHOSPHO1 block: PHOSPHO1 (human) inhibition. recombinant PHOSPHO1, absorbance phosphatase assay. inhibition, % at 13.3 µM. 1.1% of 290,000 active. AID 1565; in the data active = inhibition above about 60%
HSF1 activator: increases HSF-1 driven luciferase reporter signal | activation, % at 9 µM | NIH3T3-HGL HSF-1 luciferase reporter, MG132, 8 h; 100% = twice DMSO control signal | 1.7% of 300,000 active;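 active = mean replicate activation of at least 50% with a set share of replicates each reaching 50%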;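 note: 0% = median of the neutral control wells and 100% = twice that signal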
CHT PAM: human CHT allosteric activation; Q9GZV3; B-score at 10 µM; 0.49% of 310,000 active; CHT-expressing cells, membrane potential dye, choline EC20; stronger effect = higher value; LV-AA mutant CHT in HEK293 cells;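 active = initial fluorescence not abnormally high and integrated response B-score, plate-corrected, over 3 SD above library mean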
Target sequence (Q9GZV3 whole entry, looked up): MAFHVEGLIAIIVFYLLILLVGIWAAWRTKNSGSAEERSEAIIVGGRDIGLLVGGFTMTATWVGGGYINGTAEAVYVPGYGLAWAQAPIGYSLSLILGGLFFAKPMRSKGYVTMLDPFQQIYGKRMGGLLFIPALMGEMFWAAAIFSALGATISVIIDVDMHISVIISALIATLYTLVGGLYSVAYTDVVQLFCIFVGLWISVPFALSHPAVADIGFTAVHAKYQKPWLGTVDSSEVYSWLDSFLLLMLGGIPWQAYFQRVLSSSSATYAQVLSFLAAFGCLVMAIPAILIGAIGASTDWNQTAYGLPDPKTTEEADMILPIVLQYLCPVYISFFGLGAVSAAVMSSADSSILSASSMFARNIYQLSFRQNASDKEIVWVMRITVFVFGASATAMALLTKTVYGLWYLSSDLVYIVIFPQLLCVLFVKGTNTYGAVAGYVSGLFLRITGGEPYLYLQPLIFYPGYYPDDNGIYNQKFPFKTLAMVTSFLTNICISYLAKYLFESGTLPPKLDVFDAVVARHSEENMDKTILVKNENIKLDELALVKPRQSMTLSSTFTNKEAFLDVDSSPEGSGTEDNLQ
Lipid droplet: modulators of hepatic lipid droplet formation | AID 1656 | AML12 mouse hepatocytes, oleate lipid droplets, BODIPY imaging | 0.4% of 240,000 active | inhibition, % at 6.5 µM;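 active = lipid droplet intensity inhibited by at least 50%, with more than 500 cells counted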
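Assay system: AML12 hepatocytes (mouse) / Also added: 100 µM oleic acid challenge / Times: overnight treatment with compound plus oleate / Detection: high-content imaging of BODIPY-stained droplets and DAPI nuclei / Evaluation: % inhibition of lipid droplet signal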
HSF1 inhib: HSF1 inhibition; NIH3T3-HGL HSE-luciferase, MG132-induced, luminescence 8 h; stronger effect = lower value; 0.77% of 300,000 active; activity change, negative = inhibition, % at 7.5 µM (by protocol);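 active = more than half of replicate wells show activity change below -50%, luminescence cut by over half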;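 note: luciferase reports HSF-1 transcriptional activity via heat shock element; 0% = median of DMSO wells and -100% = zero luminescence signal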
CHT block: inhibitors of human choline transporter CHT. CHT-expressing cells, membrane potential dye, choline response; stronger effect = lower value. B-score at 10 µM. 0.86% of 310,000 active. AID 488975;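 active = B-score over 3 SD under the library average, and starting fluorescence ratio not unusually high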;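 note: choline stimulus applied at its EC90 after an EC20 pre-addition; B-score computed on integrated fluorescence ratio after choline addition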
Hep lipid conf: confirmation of inhibitors of hepatic lipid droplet formation. shares compounds with Lipid droplet. AML12 mouse hepatocytes, BODIPY lipid droplet imaging; droplets induced with 100 µM oleic acid. inhibition, % at 5.2 µM. 65% of 870 active. AID 463183;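 active = inhibition of lipid droplet metric at least 50%, with more than 300 cells in each of four replicates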;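 note: plate controls were DMSO with oleic acid for no effect and 5 µM Triacsin-C for full effect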
AML12 tox img: AML12 hepatocyte cytotoxicity (counter-screen); shares compounds with Lipid droplet; AML12 mouse hepatocytes, DAPI nuclear morphology cytotoxicity imaging; stronger effect = higher value; cells fed 100 µM oleate overnight; z-score at 5 µM; 3% of 870 active; in the data active = z-score above about 6.3;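 note: compound exposure lasted overnight at 37 °C before fixation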
AML12 tox ATP: AML12 hepatocyte cytotoxicity, confirmed | AID 463219 | cytotoxicity, % at 50 µM | 530 tested, under 10 active | AML12 mouse hepatocyte viability, ATP luminescence; cells loaded with 100 µM oleic acid | shares compounds with Lipid droplet;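 active = cytotoxicity above 50% in each of four replicates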;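 note: compound exposure lasted overnight at 37 °C before the ATP read; 0% = DMSO-treated cells and 100% = wells with no cells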
* = called active by the depositor; i = inactive; ? = inconclusive; nt = no result given; ! = not confirmed by another sample.

SMILES | PHOSPHO1 block | HSF1 activator | CHT PAM | Lipid droplet | HSF1 inhib | CHT block | Hep lipid conf | AML12 tox img | AML12 tox ATP
NC1=NC(c2ccc(Cl)cc2)N(c2ccc(S(N)(=O)=O)cc2)C(N)=N1 (configuration not stated) | 34 | -2 | i | 2 | -1 | i | nt | nt | nt
COc1ccc(-c2c/c(=N\c3nc(-c4ccccc4)c(C)s3)c3ccccc3o2)cc1O | 12 | -33 | i | 58* | -16 | i | -20 | 23* | nt
O=C(COc1ccc(Br)cc1)N(Cc1cccs1)C1CCS(=O)(=O)C1 (configuration not stated) | 28 | 22 | i | -7 | 13 | i | nt | nt | nt
Cc1ccc(-c2c(C(=O)NC(C)C)oc(=O)c3ccccc23)cc1 | 9 | 3 | i | 53* | 1 | i | 7 | -0.0095 | nt
CN(C)Cc1ccc(O)c(CCc2ccccc2)n1 | -3 | 1 | i | 52* | 4 | i | -2 | 0.21 | nt
COc1ccc(CCNC(=O)c2cc(-c3ccccc3)c(N3CCOCC3)s2)c(OC)c1OC | 2 | 13 | i | 96* | 3 | i | 107* | 0.029 | -6
CCn1c(=O)c2cc(C(=O)NCCC(C)C)sc2c2ccccc21 | 37 | 17 | i | 54* | 13 | i | 92* | -0.4 | -2
Cc1cccc(NC(=O)Cc2coc3ccc4ccccc4c23)n1 | 52 | 3 | i | 57* | -7 | i | 88* | -0.14 | 14
CCOC(=O)c1cc(NC(=O)N(C)C2CCCCC2)c(C)nc1C | 39 | 4 | i | 54* | -2 | i | 81* | -0.98 | 10
O=C(Nc1ccc2c(c1)CCCN2C(=O)c1cccs1)c1ccccc1 | 26 | 33 | i | 14 | 19 | i | nt | nt | nt
CC(=O)Nc1ccc(N/C(C)=C/C(=O)c2cccnc2)cc1 | 8 | -6 | i | 9 | -2 | i | nt | nt | nt
O=S(=O)(Nc1ccccc1N1CCCCC1)c1ccc(F)cc1 | -2 | 41 | i | -11 | 4 | i | nt | nt | nt
CCc1ccc(NC(=O)CNC(=O)[C@@H]2Cc3ccccc3CN2C(=O)OC(C)(C)C)cc1 | 33 | -3 | i | 54* | -5 | i | 76* | -0.28 | 2
CCN1CCN(c2nc3c(c(=O)[nH]c(=O)n3C)n2Cc2ccccc2F)CC1 | 25 | -20 | i | 6 | -1 | i | nt | nt | nt
COc1cc(/C=N/NC(=O)COc2ccc(C)cc2)ccc1OC(=O)c1cccs1 | -18 | -6 | i | 1 | 0 | i | nt | nt | nt
O=S(=O)(c1ccccc1)N1CCN(CCc2ccccc2)CC1 | 34 | 7 | i | -5 | -1 | i | nt | nt | nt
Cn1nnnc1SCC(=O)NC1CCCc2ccccc21 (configuration not stated) | 8 | -3 | i | -4 | -9 | i | nt | nt | nt
Cc1ccc(N(C(=O)CNC(=O)c2ccco2)C(C(=O)NC2CCCCC2)c2cccnc2)cc1F (configuration not stated) | 30 | -14 | i | -16 | -4 | i | nt | nt | nt
CCOC(=O)N1CCN(C(=O)CSCC(=O)Nc2nc(-c3ccc(-c4ccccc4)cc3)cs2)CC1 | -18 | 22 | i | 82* | 12 | i | 76* | 0.13 | 42
O=C(Nc1cccc(Br)c1)c1cccc(OC(=S)N2CCOCC2)c1 | 23 | -1 | i | 59* | 9 | i | 95* | 0.95 | 19
COc1ccc(C(C(=O)NC(C)(C)C)N(Cc2cccs2)C(=O)CCC(=O)Nc2cc(C)on2)cc1 (configuration not stated) | 8 | -19 | i | 107* | -1 | i | 88* | -0.52 | 7
Cc1ccc(N=C2SC(C(=O)O)CC(=O)N2C)cc1C (configuration not stated) | 36 | -18 | i | 6 | -2 | i | nt | nt | nt
CCN(CC)S(=O)(=O)c1cc(NC(=O)C(C)OC(=O)c2[nH]c(C)c(C(C)=O)c2C)ccc1C (configuration not stated) | -10 | -12 | i | 128* | -7 | i | 51 | -0.37 | nt
COc1ccc(C[C@H]2CN3C(=NC[C@H]3Cc3ccccc3)N2CCNC(=O)c2ccc(C)c(Br)c2)cc1 | 18 | -2 | i | 54* | 10 | i | -3 | -0.018 | nt
COc1ccc(C(=O)CSc2nnc(CC(=O)Nc3ccccc3OC)n2C)cc1 | 9 | -2 | i | 59* | 1 | i | 56 | -0.91 | 9
SMILES | PHOSPHO1 block | HSF1 activator | CHT PAM | Lipid droplet | HSF1 inhib | CHT block | Hep lipid conf | AML12 tox img | AML12 tox ATP
CCn1cc([N+](=O)[O-])c(C(=O)N2N=C(c3ccc(Cl)c(Cl)c3)CC2c2ccccc2O)n1 (configuration not stated) | 27 | ? | i | 23 | 49 | i | nt | nt | nt
CC(C)(C)N1CC(c2nc3ccccc3n2Cc2ccc(Cl)cc2)CC1=O (configuration not stated) | 25 | 16 | i | 1 | 10 | i | nt | nt | nt
O=C(O)COC(=O)Cc1ccccc1Nc1c(Cl)cccc1Cl | 10 | -25 | i | -9 | -1 | i | nt | nt | nt
COc1ccc(NC(=O)N2CCCC2C(=O)NCc2cccs2)cc1 (configuration not stated) | 39 | -29 | i | 28 | -11 | i | nt | nt | nt
O=C(Nc1ccc(F)c(Cl)c1)c1ccccc1 | nt | nt | i | nt | nt | i | nt | nt | nt
CCC(C)(C)NC(=O)C(c1ccc(OC)cc1)N(Cc1cccs1)C(=O)CCC(=O)Nc1cc(C)on1 (configuration not stated) | -11 | nt | i | 78* | nt | i | 102* | 0.51 | 12
N/C(=N/O)c1nc(N2CCCC2)nc(N(c2ccccc2)c2ccccc2)n1 | 4 | -2 | i | 65* | -1 | i | 107* | -0.9 | 8
COc1cccc(-c2cn(-c3cccc(C(F)(F)F)c3)c(=S)[nH]2)c1 | nt | 49 | i | 59* | 19 | i | 2 | 0.35 | nt
NNC(=O)c1cc2ccccc2cc1O | 19 | 11 | i | 11 | -3 | i | nt | nt | nt
CC1CCN(C2=C(NS(=O)(=O)c3ccc(Br)cc3)C(=O)c3ccccc3C2=O)CC1 | 3 | 19 | i | 60* | 17 | i | 114* | -0.12 | 23
Cc1cccc(NC(=O)CSc2nnc(C)c(=O)n2N)c1 | 13 | 2 | i | 56* | -7 | i | 46 | 0.049 | 7
N/C(=N\OC(=O)COc1ccc(Br)cc1Cl)c1ccccn1 | 16 | 51* | i | -4 | 13 | i | nt | nt | nt
CCOc1ccc(C(=O)NCC(=O)NC(C)CCc2ccccc2)cc1OCC (configuration not stated) | 31 | 1 | i | 75* | -5 | i | 106* | 1.1 | 16
